Values after ≈ are worked out from the molar mass of the structure shown.
How the values were obtained:
[1] = Stability in CD-1 mouse liver microsomes assessed as compound remaining measured after 1 hr; type: ADME, microsome; conditions: read-out: Stability
[2] = Cytotoxicity against human MRC5 SV2 cells after 72 hrs by resazurin dye based fluorescence assay; type: cell-based
In short: (§1)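 IC50 for growth inhibition of L. infantum, T. cruzi and T. brucei parasites, or for cytotoxicity toward human lung fibroblasts (MRC-5). Values are means of two or more independent experiments.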

[3] = Stability in pooled human liver microsomes assessed as compound remaining measured after 1 hr; type: ADME, microsome; conditions: read-out: Stability
[4] = tested on: Trypanosoma brucei brucei; test: Anti-parasitic activity against Trypanosoma brucei brucei Squib-427 after 72 hrs by resazurin dye based fluorescence assay; type: functional; in short: as §1
[5] = tested on: Leishmania infantum; test: Anti-parasitic activity against Leishmania infantum MHOM/MA(BE)/67 amastigotes infected in mouse primary peritoneal macrophages after 5 days by giemsa staining based microscopic method; type: functional; in short: as §1
[6] = tested on: Trypanosoma cruzi; test: Anti-parasitic activity against Trypanosoma cruzi Tulahuen CL2 infected in human MRC5 cells after 7 days by chlorophenol red […]-D-galactopyranoside dye based assay; type: functional, cell-based; in short: as §1
[7] = tested on: Mycobacterium tuberculosis; test: Anti-tubercular activity against Mycobacterium tuberculosis H37Rv ATCC 27294 after 7 days under aerobic condition by microplate alamar blue assay; type: functional
In short: (§2)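 M. tuberculosis H37Rv MIC measured in two assays: aerobic growth by MABA and hypoxic exposure by LORA. Each value is the mean of ≥2 independent determinations.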

[8] = tested on: Mycobacterium tuberculosis; test: Anti-tubercular activity against Mycobacterium tuberculosis H37Rv ATCC 27294 after 10 days under hypoxic condition by low-oxygen recovery assay; type: functional; in short: as §2
[9] = tested on: Vero; test: Cytotoxicity against African green monkey Vero cells after 72 hrs by MTS/PMS assay; type: cell-based; conditions: Chlorocebus sabaeus
In short: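 VERO mammalian cells exposed for 72 h. Cytotoxicity IC50 comes from a single test.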

[10] = tested on: Mycobacterium tuberculosis; test: Anti-tubercular activity against Mycobacterium tuberculosis infected in BALB/c mouse assessed as reduction in lung colony forming units at 100 mg/kg, po administered via gavage for 5 days each week for 3 weeks measured after 1 day post last dose relative to PA-824; type: functional
In short: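 Mouse model of acute TB infection. Oral dosing at 100 mg/kg daily, 5 days per week, for 3 weeks. Read-out is fold reduction in lung CFU, expressed as a ratio to the fold CFU reduction from the reference nitroimidazole run alongside.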

[11] = Solubility in water at pH 7 after 15 mins by HPLC method; type: physicochemical; conditions: water, pH 7
In short: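 Solubility measured at 20 °C by HPLC, in water (pH 7) or 0.1 M HCl (pH 1).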

[12] = Trypanosoma brucei, Squib-427, 72 h
[13] = Leishmania infantum, MHOM/MA(BE)/67, 120 h
[14] = Trypanosoma cruzi, Tulahuen CL2, MRC5, 168 h
[15] = Mycobacterium tuberculosis, H37Rv ATCC 27294, 168 h, read-out: MIC
[16] = Mycobacterium tuberculosis, H37Rv ATCC 27294, 240 h, read-out: MIC

| SMILES | remaining at 1 h [1] [%] | IC50 ([2]; Homo sapiens, MRC-5 SV2, 72 h) [µM] | remaining at 1 h [3] [%] | IC50 [4, 12] [µM] | IC50 [5, 13] [µM] | IC50 [6, 14] [µM] | MIC [7, 15] [µM] | MIC [8, 16] [µM] | IC50 [9] [µM] | IC50 [4] [µM] | IC50 [6] [µM] | MIC [7] [µM] | MIC [8] [µM] | IC50 ([2]; mrc5 sv2) [µM] | IC50 [5] [µM] | fold change (FC) [10] | solubility at 0.25 h [11] [µg/mL] |
| --- | --- | --- | --- | --- | --- | --- | --- | --- | --- | --- | --- | --- | --- | --- | --- | --- | --- |
| C[C@]1(COCc2ccc(OC(F)(F)F)cc2)Cn2cc([N+](=O)[O-])nc2S1 | 0 | 43 | 29 | > 64 | > 64 | 0.57 | 0.2 (≈ 0.0779 µg/mL) | 5.8 (≈ 2.26 µg/mL) | 24 | – | – | – | – | – | – | – | – |
| CC1(COc2ccc(Oc3ccccc3)cc2)Cn2cc([N+](=O)[O-])nc2S1(=O)=O (configuration not stated) | – | 45 | – | 3.8 | 55 | 0.46 | > 128 | > 128 | > 128 | – | – | – | – | – | – | – | – |
| CC1(COc2ccc(OC(F)(F)F)cc2)Cn2cc([N+](=O)[O-])nc2[S+]1[O-] (stereo in doubt; 38) | – | – | – | – | – | – | – | – | – | 41 | 1.7 | 26 (≈ 10.2 µg/mL) | 58 (≈ 22.7 µg/mL) | – | – | – | – |
| CC1(COc2ccc(Oc3ccccc3)cc2)Cn2cc([N+](=O)[O-])nc2[S+]1[O-] (stereo in doubt; 40) | – | – | – | – | – | – | > 128 | – | – | 0.98 | 0.75 | – | 25 (≈ 9.99 µg/mL) | 51 | 42 | – | – |
| C[C@@]1(COCc2ccc(OC(F)(F)F)cc2)Cn2cc([N+](=O)[O-])nc2S1 | – | > 64 | – | > 64 | > 64 | 1.6 | 6.1 (≈ 2.38 µg/mL) | 51 (≈ 19.9 µg/mL) | 52 | – | – | – | – | – | – | – | – |
| CC1(COCc2ccc(Oc3ccccc3)cc2)Cn2c([N+](=O)[O-])cnc2S1 (configuration not stated) | – | > 64 | – | 53 | 55 | 19 | > 128 | > 128 | – | – | – | – | – | – | – | – | – |
| CC1(COc2ccc(OC(F)(F)F)cc2)Cn2cc([N+](=O)[O-])nc2S1 (configuration not stated) | – | > 64 | – | > 64 | > 64 | 0.38 | 0.49 (≈ 0.184 µg/mL) | 10 (≈ 3.75 µg/mL) | > 128 | – | – | – | – | – | – | – | – |
| CC1(COc2ccc(OC(F)(F)F)cc2)Cn2nc(Br)nc2S1 (configuration not stated) | – | 42 | – | 34 | > 64 | 6.2 | 24 (≈ 9.85 µg/mL) | > 128 | 89 | – | – | – | – | – | – | – | – |
| CC1(CO)Cn2cc([N+](=O)[O-])nc2S1 (configuration not stated) | – | – | – | – | – | – | 10 (≈ 2.15 µg/mL) | > 128 | – | – | – | – | – | – | – | – | – |
| CC1(COc2ccc(-c3ccc(C(F)(F)F)cc3)cc2)Cn2cc([N+](=O)[O-])nc2S1 (configuration not stated) | – | > 64 | – | 52 | > 64 | 0.035 | 0.12 (≈ 0.0523 µg/mL) | 46 (≈ 20 µg/mL) | > 128 | – | – | – | – | – | – | – | – |
| CC1(COc2ccc(OC(F)(F)F)cc2)Cn2cc([N+](=O)[O-])nc2[S+]1[O-] (stereo in doubt; 37) | – | > 64 | – | > 64 | > 64 | 2.3 | – | – | > 128 | – | – | >128 | >128 | – | – | – | – |
| CC1(COc2ccc(OC(F)(F)F)cc2)Cn2nc([N+](=O)[O-])nc2[S+]1[O-] (configuration not stated) | – | 0.74 | – | 3 | 0.9 | 1.2 | 9.3 (≈ 3.65 µg/mL) | 90 (≈ 35.3 µg/mL) | 98 | – | – | – | – | – | – | – | – |
| CC1(COc2ccc(-c3ccc(F)cc3)cc2)Cn2cc([N+](=O)[O-])nc2S1 (configuration not stated) | – | > 64 | – | > 64 | > 64 | 0.21 | 0.21 (≈ 0.0809 µg/mL) | > 64 | > 128 | – | – | – | – | – | – | – | – |
| CC1(COCc2ccc(OC(F)(F)F)cc2)Cn2c([N+](=O)[O-])cnc2S1 (configuration not stated) | – | 47 | – | 22 | > 64 | 7.3 | 55 (≈ 21.4 µg/mL) | 59 (≈ 23 µg/mL) | 45 | – | – | – | – | – | – | – | – |
| CC1(COc2ccc(-c3ccc(OC(F)(F)F)cc3)cc2)Cn2cc([N+](=O)[O-])nc2S1 (configuration not stated) | 75 | > 64 | 84 | > 64 | 45 | 0.085 | 0.063 (≈ 0.0284 µg/mL) | > 128 | > 128 | – | – | – | – | – | – | 5.7 | 0.25 (≈ 0.554 µM) |
| CC1(COc2ccc(OC(F)(F)F)cc2)Cn2cc([N+](=O)[O-])nc2S1(=O)=O (configuration not stated) | – | > 64 | – | > 64 | > 64 | 1.8 | 14 (≈ 5.7 µg/mL) | 15 (≈ 6.11 µg/mL) | > 128 | – | – | – | – | – | – | – | – |
| CC1(COCc2ccc(OC(F)(F)F)cc2)Cn2cc([N+](=O)[O-])nc2[S+]1[O-] (stereo in doubt; 19) | – | – | – | – | – | – | > 128 | – | – | – | 3 | – | – | – | – | – | – |
| O=[N+]([O-])c1cn2c(n1)SC(COc1ccc(Oc3ccccc3)cc1)C2 (configuration not stated) | – | 56 | – | 11 | 56 | 1.6 | > 128 | 29 (≈ 10.7 µg/mL) | > 128 | – | – | – | – | – | – | – | – |

Source: ChEMBL document CHEMBL4028840, “6-Nitro-2,3-dihydroimidazo[2,1-b][1,3]thiazoles: Facile synthesis and comparative appraisal against tuberculosis and neglected tropical diseases” (Bioorg Med Chem Lett, 2017)
